Experimental findings from ChEMBL document CHEMBL1123225, “Opioid agonist and antagonist bivalent ligands. The relationship between spacer length and selectivity at multiple opioid receptors” (J Med Chem, 1986) are described below.

Starred links: 1 amine or outer side, 2 acyl side, 3 side chain; linkers in the order of their positions; H or OH if unused. Positions of bridges follow the written chain, without caps; N, C: chain ends. Residues, ends and D or L forms follow the SMILES beside them. Chains are numbered I, II in the order given. *: point of attachment. Naltrexamine(6β) = Oc1ccc2c3c1O[C@H]1[C@H](N*)CC[C@@]4(O)[C@@H](C2)N(CC2CC2)CC[C@]314; Suc = O=C(CCC(=O)[*:2])[*:1]

The target of assay [1] is Mu-type opioid receptor (Cavia porcellus) (UniProt P97266). The assay can be described thus: Affinity comparison to [3H]naloxone for Opioid receptor mu 1 in guinea pig brain membrane. It is filed as cell membranes.
The target of assay [2] is Opioid receptors; mu & kappa (Homo sapiens, UniProt P41145+P35372). Briefly: Activity against opioid receptor in guinea pig ileum longitudinal muscle. It is filed as functional, tissue-based, Cavia porcellus. The note with it: target entry is the homologue from another species. The gist of the method: (§1)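 Electrically stimulated guinea pig ileum longitudinal muscle, with agonist inhibition measured. Ligands were incubated 30 min before testing. Potency ratio = morphine IC50 / compound IC50 on the same tissue. The relative value divides the bivalent potency ratio by the monovalent potency ratio. Each value is the mean of at least three replicate experiments.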

A further assay has as its target Mu-type opioid receptor (Cavia porcellus, UniProt P97266). The assay can be described thus: Displacement of [3H]naloxone from Opioid receptor mu 1 in guinea pig brain membrane. The format is cell membranes.
Assay [3] in a line: Potency ratio is the ratio of morphine IC50 to that of compound on same tissue. Put shortly:
as §1

A short description of assay [4]: Relative potency is the bivalent potency ratio divided by monovalent potency ratio. The gist of the method:
as §1

A short description of assay [5]: (§2) Relative potency is the IC5O in presence of bivalent ligand divided by IC50 in presence of monovalent ligand relative to EK. The gist of the method: (§3)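 Antagonism in electrically stimulated guinea pig ileum. Antagonist at 10 nM was incubated 30 min, then morphine (μ) or ethylketazocine (κ) concentration–response was run. IC50 ratio = agonist IC50 with antagonist / control IC50 in the same preparation without antagonist. Relative potency = bivalent IC50 ratio / monovalent IC50 ratio. Selectivity = EK IC50 ratio / morphine IC50 ratio.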

Assay [6] is described as follows: Relative potency is the IC5O in presence of bivalent ligand divided by IC50 in presence of monovalent ligand relative to morphine. Put shortly: as §3
Assay [7] is described as follows: (§4) Selectivity ratio is expressed as EK IC50 ratio divided by morphine IC50 ratio. Put shortly:
as §3

The target in assay [8] is T1, Opioid receptors; mu/kappa/delta (Homo sapiens) (UniProt P41145+P41143+P35372). The description is as §2. It is filed as protein assay. The note with it: Cavia porcellus. The gist of the method: as §3
The target of assay [9] is T1, Opioid receptors; mu/kappa/delta (Homo sapiens). The assay can be described thus: IC50 of the morphine in the presence of the antagonist (10 nM) divided by the control IC50 (same preparation without antagonist) in guinea pig ileum. As to conditions: Cavia porcellus, target entry is the homologue from another species. It is filed as functional, tissue-based. The gist of the method:
as §3

The target is the same in assay [10]. Briefly: Relative potency is the IC50 in presence of bivalent ligand divided by IC50 in presence of monovalent ligand relative to morphine. As to conditions: Cavia porcellus. Put shortly:
as §3

The target is the same in assay [11]. Described as §4. The note with it: Cavia porcellus. The format is protein assay. Put shortly: as §3
Assay [12] shares this target. The assay can be described thus: IC50 of ethylketazocine (EK) in the presence of the antagonist (10 nM) divided by the control IC50 (same preparation without antagonist) in guinea pig ileum. The format is functional, tissue-based. The note with it: Cavia porcellus, target entry is the homologue from another species. The gist of the method:
as §3

Sequence of Mu-type opioid receptor (P97266 whole entry): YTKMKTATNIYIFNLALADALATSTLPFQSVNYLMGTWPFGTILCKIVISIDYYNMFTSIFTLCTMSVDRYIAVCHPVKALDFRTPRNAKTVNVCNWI
Sequence of Mu-type opioid receptor (Cavia porcellus) (P97266 whole entry): as above
T1 sequence (P35372 whole entry, looked up): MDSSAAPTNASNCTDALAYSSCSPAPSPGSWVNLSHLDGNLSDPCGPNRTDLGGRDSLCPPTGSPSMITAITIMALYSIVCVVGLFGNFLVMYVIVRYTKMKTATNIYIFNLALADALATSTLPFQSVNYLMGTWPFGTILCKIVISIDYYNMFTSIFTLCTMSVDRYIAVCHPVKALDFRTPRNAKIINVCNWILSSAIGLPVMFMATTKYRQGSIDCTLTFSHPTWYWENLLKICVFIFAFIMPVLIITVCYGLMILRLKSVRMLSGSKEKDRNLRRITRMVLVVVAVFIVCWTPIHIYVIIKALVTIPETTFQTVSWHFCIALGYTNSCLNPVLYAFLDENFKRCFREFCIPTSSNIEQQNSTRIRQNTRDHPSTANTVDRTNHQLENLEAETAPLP
T1 sequence (P41143 whole entry, looked up): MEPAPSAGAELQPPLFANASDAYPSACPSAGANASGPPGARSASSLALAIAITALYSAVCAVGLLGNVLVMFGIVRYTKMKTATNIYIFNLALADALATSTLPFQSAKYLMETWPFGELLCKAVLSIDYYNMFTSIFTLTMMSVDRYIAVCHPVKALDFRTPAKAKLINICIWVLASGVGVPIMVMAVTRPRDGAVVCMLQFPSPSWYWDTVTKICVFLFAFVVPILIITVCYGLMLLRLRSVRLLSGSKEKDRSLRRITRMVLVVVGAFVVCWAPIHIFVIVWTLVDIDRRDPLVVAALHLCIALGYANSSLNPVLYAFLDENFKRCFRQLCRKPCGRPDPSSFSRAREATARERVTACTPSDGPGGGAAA
T1 sequence (P41145 whole entry, looked up): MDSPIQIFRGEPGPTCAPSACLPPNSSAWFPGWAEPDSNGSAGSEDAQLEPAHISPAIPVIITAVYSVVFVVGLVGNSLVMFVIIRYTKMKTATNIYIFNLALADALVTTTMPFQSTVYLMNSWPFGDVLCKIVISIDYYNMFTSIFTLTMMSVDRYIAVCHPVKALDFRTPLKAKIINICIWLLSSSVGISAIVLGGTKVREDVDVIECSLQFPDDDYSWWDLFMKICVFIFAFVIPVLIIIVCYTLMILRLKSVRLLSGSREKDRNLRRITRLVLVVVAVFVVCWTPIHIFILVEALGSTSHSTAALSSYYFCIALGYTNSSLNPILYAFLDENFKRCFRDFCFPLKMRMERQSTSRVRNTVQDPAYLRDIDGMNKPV

In turn, `CC(=O)N[C@@H]1CC[C@@]2(O)[C@H]3Cc4ccc(O)c5c4[C@@]2(CCN3C)[C@H]1O5` returned a Relative affinity in assay [1] of 1. The IC50 in [2] is on record as 45.9 nM. The compound also yielded a Ki on Mu-type opioid receptor of 63 nM. Besides, the Potency ratio in assay [3] came out at 2.3. Also, the Ratio in [4] turned out to be 1.
Turning to `CN1CC[C@]23c4c5ccc(O)c4O[C@H]2[C@@H](NC(=O)CCC(=O)N[C@H]2CC[C@@]4(O)[C@H]6Cc7ccc(O)c8c7[C@@]4(CCN6C)[C@H]2O8)CC[C@@]3(O)[C@H]1C5`, in [1], the Relative affinity was determined as 3.6. In addition, in assay [2], the IC50 is 30.2 nM. Also, the Ki at Mu-type opioid receptor was found to be 50 nM. Moreover, the Potency ratio in [3] was determined as 4.6. Also, the Ratio in assay [4] turned out to be 2.4.
The compound `CN1CC[C@]23c4c5ccc(O)c4O[C@@H]2[C@H](NC(=O)CNC(=O)CCC(=O)NCC(=O)N[C@@H]2CC[C@]4(O)[C@H]6Cc7ccc(O)c8c7[C@@]4(CCN6C)[C@@H]2O8)CC[C@]3(O)[C@H]1C5` displayed a Relative affinity in [1] of 3.5. For the same compound, the IC50 in assay [2] is on record as 19.2 nM. This compound also registered a Ki on Mu-type opioid receptor of 18 nM. Also, in [3], the Potency ratio turned out to be 5.8. In addition, the Ratio in assay [4] amounted to 2.5.
With `O=C(CCC(=O)NCC(=O)NCC(=O)NCC(=O)N[C@@H]1CC[C@@]2(O)[C@H]3Cc4ccc(O)c5c4[C@@]2(CCN3CC2CC2)[C@H]1O5)NCC(=O)NCC(=O)NCC(=O)N[C@@H]1CC[C@@]2(O)[C@H]3Cc4ccc(O)c5c4[C@@]2(CCN3CC2CC2)[C@H]1O5`, the Ratio stood at 6.8 in assay [5] and 11.4 in assay [6]. Moreover, the Relative affinity in assay [1] turned out to be 0.9. This compound came in with a Ki on Mu-type opioid receptor of 1.6 nM. Also, the Selectivity ratio in assay [7] was 0.1.
With `O=C(CCC(=O)NCC(=O)NCC(=O)NCC(=O)NCC(=O)N[C@@H]1CC[C@@]2(O)[C@H]3Cc4ccc(O)c5c4[C@@]2(CCN3CC2CC2)[C@H]1O5)NCC(=O)NCC(=O)NCC(=O)NCC(=O)N[C@@H]1CC[C@@]2(O)[C@H]3Cc4ccc(O)c5c4[C@@]2(CCN3CC2CC2)[C@H]1O5` (I: GGGG-{Naltrexamine(6β)} / II: GGGG-{Naltrexamine(6β)}; linker I:N-II:N via Suc), the Ratio was 6 in assay [8] and 7.5 in assay [10]. Besides, the IC50 ratio was determined as 40.7 in [9] and 7.2 in [12]. The Selectivity ratio in [11] was 0.2.
As for `O=C(CCC(=O)NCC(=O)N[C@@H]1CC[C@@]2(O)[C@H]3Cc4ccc(O)c5c4[C@@]2(CCN3CC2CC2)[C@H]1O5)NCC(=O)N[C@@H]1CC[C@@]2(O)[C@H]3Cc4ccc(O)c5c4[C@@]2(CCN3CC2CC2)[C@H]1O5`, the Ratio in assay [5] was 18.6; in assay [6], 10.6. For the same compound, in [1], the Relative affinity came to 0.6. The same compound yielded a Ki on Mu-type opioid receptor of 2.3 nM. The Selectivity ratio in assay [7] amounted to 0.4.
For `O=C(CCC(=O)N[C@@H]1CC[C@@]2(O)[C@H]3Cc4ccc(O)c5c4[C@@]2(CCN3CC2CC2)[C@H]1O5)N[C@@H]1CC[C@@]2(O)[C@H]3Cc4ccc(O)c5c4[C@@]2(CCN3CC2CC2)[C@H]1O5`, the Ratio stood at 25.3 in [5] and 5.1 in assay [6]. In assay [1], this compound came in with a Relative affinity of 0.8. Further, the inhibition constant Ki on Mu-type opioid receptor was 1.7 nM. Further, the Selectivity ratio in [7] is 1.1.
`CN1CC[C@]23c4c5ccc(O)c4O[C@@H]2[C@H](NC(=O)CNC(=O)CNC(=O)CNC(=O)CCC(=O)NCC(=O)NCC(=O)NCC(=O)N[C@@H]2CC[C@]4(O)[C@H]6Cc7ccc(O)c8c7[C@@]4(CCN6C)[C@@H]2O8)CC[C@]3(O)[C@H]1C5` showed a Relative affinity in [1] of 2.9. The same compound showed an IC50 in assay [2] of 12.6 nM. In addition, the Ki at Mu-type opioid receptor came to 22 nM. Moreover, in assay [3], the Potency ratio amounted to 3.9. Further, in assay [4], the Ratio came out at 1.7.
Consider `O=C(CCC(=O)NCC(=O)NCC(=O)N[C@@H]1CC[C@@]2(O)[C@H]3Cc4ccc(O)c5c4[C@@]2(CCN3CC2CC2)[C@H]1O5)NCC(=O)NCC(=O)N[C@@H]1CC[C@@]2(O)[C@H]3Cc4ccc(O)c5c4[C@@]2(CCN3CC2CC2)[C@H]1O5`, for which the results for the Ratio in [5] and in [6] were 10.7 and 33.5, respectively. For the same compound, the Relative affinity in [1] amounted to 0.9. This compound had a Ki on Mu-type opioid receptor of 1.5 nM. The Selectivity ratio in [7] is 0.2.
Compound `CN1CC[C@]23c4c5ccc(O)c4O[C@H]2[C@@H](NC(=O)CNC(=O)CNC(=O)CCC(=O)NCC(=O)NCC(=O)N[C@H]2CC[C@@]4(O)[C@H]6Cc7ccc(O)c8c7[C@@]4(CCN6C)[C@H]2O8)CC[C@@]3(O)[C@H]1C5` gave a Relative affinity in assay [1] of 12.9. Besides, the IC50 in assay [2] is listed as 3.9 nM. On Mu-type opioid receptor, this compound displayed a Ki of 14 nM. Besides, the Potency ratio in assay [3] amounted to 36. The Ratio in [4] came out at 18.9.
The like results for `CN1CC[C@]23c4c5ccc(O)c4O[C@H]2[C@@H](NC(=O)CNC(=O)CCC(=O)NCC(=O)N[C@H]2CC[C@@]4(O)[C@H]6Cc7ccc(O)c8c7[C@@]4(CCN6C)[C@H]2O8)CC[C@@]3(O)[C@H]1C5` were, in that order, 4.1, 22 nM, 44 nM, 4 and 2.1.
In assay [1], `CN1CC[C@]23c4c5ccc(O)c4O[C@H]2[C@@H](NC(=O)CNC(=O)CNC(=O)CNC(=O)CCC(=O)NCC(=O)NCC(=O)NCC(=O)N[C@H]2CC[C@@]4(O)[C@H]6Cc7ccc(O)c8c7[C@@]4(CCN6C)[C@H]2O8)CC[C@@]3(O)[C@H]1C5` came in with a Relative affinity of 5.3. This compound gave an IC50 in [2] of 25.1 nM. This compound also yielded a Ki on Mu-type opioid receptor of 34 nM. For the same compound, the Potency ratio in assay [3] was found to be 5.5. Moreover, in [4], the Ratio worked out at 2.9.
As to `CN1CC[C@]23c4c5ccc(O)c4O[C@@H]2[C@H](NC(=O)CCC(=O)N[C@@H]2CC[C@]4(O)[C@H]6Cc7ccc(O)c8c7[C@@]4(CCN6C)[C@@H]2O8)CC[C@]3(O)[C@H]1C5`, the Relative affinity in assay [1] turned out to be 2.7. This compound came in with an IC50 in [2] of 15.7 nM. The compound also displayed a Ki on Mu-type opioid receptor of 23 nM. Moreover, the Potency ratio in assay [3] turned out to be 4.3. In addition, the Ratio in assay [4] is 1.9.
`CN1CC[C@]23c4c5ccc(O)c4O[C@@H]2[C@H](NC(=O)CNC(=O)CNC(=O)CCC(=O)NCC(=O)NCC(=O)N[C@@H]2CC[C@]4(O)[C@H]6Cc7ccc(O)c8c7[C@@]4(CCN6C)[C@@H]2O8)CC[C@]3(O)[C@H]1C5`: the Relative affinity in assay [1] was determined as 6.3. The compound also had an IC50 in assay [2] of 6.3 nM. For the same compound, the Ki on Mu-type opioid receptor was 10 nM. Further, the Potency ratio in assay [3] came out at 8. The Ratio in assay [4] was 3.5.
